“Also recorded” adds a separate entry of the source. Like-named read-outs stand apart in the source and are kept apart here.
How the values were obtained:
[1] = Serum pharmacokinetics, stratum A; type: in vivo, human; settings: for AUC(0-t) / Cmax / half-life / Tmax: human, serum, oral; for AUC(0-t): 100 mg/m2, AUC0–T (AUC0–24h)
PDGF β receptor = settings: cited from earlier work
[2] = Serum pharmacokinetics across all dosage levels; type: in vivo; settings: human, oral; for Tmax: across dosage levels; for half-life: pediatric patients, across all dosage levels
[3] = system: recurrent HGG, including DIPG; assay: Survival outcomes and response, stratum B; type: in vivo, human
Procedure, shortened: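 Dosing was BSA-based, rounded to 20 mg, and escalated from 100 mg/m2. PFS ran from therapy start to progression or any-cause death; OS ran from diagnosis to any-cause death. Event-free patients were censored at last follow-up. Survival was estimated by Kaplan–Meier.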

phospho-PDGFR = settings: C6 glioblastoma xenograft, single oral dose of 10 mg/kg, maintained for 3 h; ref Crenolanib Investigator's Brochure, AROG Pharmaceuticals, LLC, 2011; cited from earlier work
newly diagnosed DIPG = assay: Survival outcomes, stratum A; type: in vivo, human
Procedure, shortened: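 Dosing began with conformal RT (1.8-Gy fractions daily, 5 days/week, 54 Gy) and continued without break. PFS ran from therapy start to progression or death; OS ran from diagnosis to death. Kaplan–Meier estimates; log-rank versus age-matched institutional DIPG cohort (1992–2011).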

PDGF α receptor = settings: cited from earlier work
[4] = type: in vivo, human; settings: stratum B
[5] = read-out: 50% inhibitory concentration

**Q.** What does the source list for `CC1(COc2ccc3c(c2)ncn3-c2ccc3cccc(N4CCC(N)CC4)c3n2)COC1` [crenolanib]?
**A.** AUC(0-t) ([1]; stratum A1 (whole tablets), 100 mg/m^2, D28, median (range)): 7.34 µM·h; AUC(0-t) ([1]; stratum A2 (crushed tablets), 100 mg/m^2, D28, median (range)): 6.95 µM·h; Cmax ([1]; 100 mg/m2, C MAX, stratum A1 (whole tablets), 100 mg/m^2, D1, median (range)): 645 nM; Cmax ([1]; 100 mg/m2, C MAX, stratum A1 (whole tablets), 100 mg/m^2, D28, median (range)): 750 nM; Cmax ([1]; 100 mg/m2, C MAX, stratum A2 (crushed tablets), 100 mg/m^2, D1, median (range)): 692 nM; Cmax ([1]; 100 mg/m2, C MAX, stratum A2 (crushed tablets), 100 mg/m^2, D28, median (range)): 651 nM; half-life ([1]; 100 mg/m2, Half-life, stratum A1 (whole tablets), 100 mg/m^2, D1, median (range)): 8.5 h; half-life ([1]; 100 mg/m2, Half-life, stratum A1 (whole tablets), 100 mg/m^2, D28, median (range)): 4.9 h; half-life ([1]; 100 mg/m2, Half-life, stratum A2 (crushed tablets), 100 mg/m^2, D1, median (range)): 6.8 h; half-life ([1]; 100 mg/m2, Half-life, stratum A2 (crushed tablets), 100 mg/m^2, D28, median (range)): 5.1 h; Tmax ([1]; 100 mg/m2, T MAX, stratum A1 (whole tablets), 100 mg/m^2, D1, median (range)): 4 h; Tmax ([1]; 100 mg/m2, T MAX, stratum A1 (whole tablets), 100 mg/m^2, D28, median (range)): 6 h; Tmax ([1]; 100 mg/m2, T MAX, stratum A2 (crushed tablets), 100 mg/m^2, D1, median (range)): 2 h; Tmax ([1]; 100 mg/m2, T MAX, stratum A2 (crushed tablets), 100 mg/m^2, D28, median (range)): 4 h; Cmax ([1]; 130 mg/m2, C MAX, stratum A, 130 mg/m^2, D1, median (range)): 733 nM; Cmax ([1]; 130 mg/m2, C MAX, stratum A, 130 mg/m^2, D28, median (range)): 1110 nM; half-life ([1]; 130 mg/m2, Half-life, stratum A, 130 mg/m^2, D1, median (range)): 7.3 h; half-life ([1]; 130 mg/m2, Half-life, stratum A, 130 mg/m^2, D28, median (range)): 6.1 h; Tmax ([1]; 130 mg/m2, T MAX, stratum A, 130 mg/m^2, D1, median (range)): 2 h; Tmax ([1]; 130 mg/m2, T MAX, stratum A, 130 mg/m^2, D28, median (range)): 4 h; Cmax ([1]; 170 mg/m2, C MAX, stratum A, 170 mg/m^2, D1, median (range)): 1240 nM; Cmax ([1]; 170 mg/m2, C MAX, stratum A, 170 mg/m^2, D28, median (range)): 2010 nM; half-life ([1]; 170 mg/m2, Half-life, stratum A, 170 mg/m^2, D1, median (range)): 8.5 h; half-life ([1]; 170 mg/m2, Half-life, stratum A, 170 mg/m^2, D28, median (range)): 7.2 h; Tmax ([1]; 170 mg/m2, T MAX, stratum A, 170 mg/m^2, D1, median (range)): 4 h; Tmax ([1]; 170 mg/m2, T MAX, stratum A, 170 mg/m^2, D28, median (range)): 3 h; Cmax ([1]; 220 mg/m2, C MAX, stratum A, 220 mg/m^2, D1, median (range)): 1890 nM; Cmax ([1]; 220 mg/m2, C MAX, stratum A, 220 mg/m^2, D28, median (range)): 2270 nM; half-life ([1]; 220 mg/m2, Half-life, stratum A, 220 mg/m^2, D1, median (range)): 6.75 h; half-life ([1]; 220 mg/m2, Half-life, stratum A, 220 mg/m^2, D28, median (range)): 5.5 h; Tmax ([1]; 220 mg/m2, T MAX, stratum A, 220 mg/m^2, D1, median (range)): 4 h; Tmax ([1]; 220 mg/m2, T MAX, stratum A, 220 mg/m^2, D28, median (range)): 2 h; AUC0–T (AUC0–∞) ([1]; stratum A1 (whole tablets), 100 mg/m^2, D1, median (range)): 8683 (4566–15 895) h·nM; AUC0–T (AUC0–∞) ([1]; stratum A2 (crushed tablets), 100 mg/m^2, D1, median (range)): 7397 (3759–16 455) h·nM; AUC0–T (AUC0–∞) ([1]; stratum A, 130 mg/m^2, D1, median (range)): 5951 (2675–15 291) h·nM; 50% inhibitory concentration (PDGF β receptor): ~0.4 ng/mL; IC50 (PDGF β receptor; [5]): ~0.902 nM; Tmax ([2]; median): 4 h; Tmax ([2]; range): 1 to 8 h; half-life ([2]; median): 7.1 h; half-life ([2]; range): 2.2 to 18.8 h; 1-year OS estimate ([3]; all patients in stratum B): 72.1% ± 9.5%; 1-year PFS estimate ([3]; all patients in stratum B): 5.2% ± 3.5%; 2-year OS estimate ([3]; all patients in stratum B): 33.7% ± 9.7%; 6-month PFS estimate ([3]; all patients in stratum B): 10.3% ± 5.6%; Objective radiologic responses ([3]; stratum B): No objective radiologic responses were observed; inhibition of phospho-PDGFR (phospho-PDGFR): 53%; 1-year OS estimate (newly diagnosed DIPG; all patients in stratum A): 43.3% ± 8.7%; 1-year PFS estimate (newly diagnosed DIPG; all patients in stratum A): 17.8% ± 7.2%; 2-year OS estimate (newly diagnosed DIPG; all patients in stratum A): 20.0% ± 6.8%; 6-month PFS estimate (newly diagnosed DIPG; all patients in stratum A): 74.9% ± 8.2%; OS distributions versus historical cohort of newly diagnosed DIPG (n = 189) (newly diagnosed DIPG; stratum A, log-rank P = .99): no significant difference; 50% inhibitory concentration (PDGF α receptor): approximately 1 ng/mL; IC50 (PDGF α receptor; [5]): ~2.25 nM; DLTs attributable to crenolanib during the DLT observation period ([4]; dose level 3): grade 4 GGT, ALT, and AST elevations; DLTs attributable to crenolanib during the DLT observation period ([4]; dose level 4): grade 3 amylase, GGT, ALT, and AST elevations; also recorded: grade 3 GGT elevation; patients having grade 3/4 elevations of ALT, AST, GGT, or alkaline phosphatase ([4]; during and after the DLT period): 17%; Maximum tolerated dose (MTD) ([4]; once daily single agent, pediatric): 170 mg/m^2; Most common grade 3/4 toxicity ([4]; resolved with drug interruption): leukopenia
